Results reported in ChEMBL document CHEMBL5661979, “Pharmacological inhibition of BMK1 suppresses tumor growth through promyelocytic leukemia protein” (Cancer Cell, 2010).

Assays:
[1] = Inhibition of PCTAIRE2/3 in human HeLa cells lysate at 10 uM pre incubated for 15 mins followed by ADP acyl phosphate probe addition and measured after 10 mins by LC-MS/MS analysis relative to control; conditions: 25 min, condition cancer
[2] = biological target: T1, Calcium/calmodulin-dependent protein kinase type II subunit delta (Homo sapiens, UniProt Q13557); test: Inhibition of CAMK2d in human HeLa cells lysate pre incubated for 15 mins followed by ATP acyl phosphate probe addition and measured after 10 mins by LC-MS/MS analysis; assay type: subcellular
How it was run: (§1)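 KiNativ-type profiling in HeLa lysate (5 mg/mL total protein). Lysate preincubated 15 min with inhibitor at 50, 10, 2, 0.8 or 0 μM, then ATP or ADP acylphosphate probe added (5 μM final) for 10 min. Reaction stopped with urea and analysed by targeted MS, using up to four fragment ions per kinase peptide-probe conjugate. % inhibition calculated against untreated lysate. Duplicate reactions.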

[3] = biological target: Serine/threonine-protein kinase MARK1 (Homo sapiens, UniProt Q9P0L2); test: Inhibition of MARK1 in human HeLa cells lysate pre incubated for 15 mins followed by ADP acyl phosphate probe addition and measured after 10 mins by LC-MS/MS analysis; assay type: subcellular
[4] = biological target: Serine/threonine-protein kinase Nek1 (Homo sapiens) (UniProt Q96PY6); test: Inhibition of NEK1 in human HeLa cells lysate at 50 uM pre incubated for 15 mins followed by ATP acyl phosphate probe addition and measured after 10 mins by LC-MS/MS analysis relative to control; assay type: subcellular; conditions: time 25.0 min
[5] = biological target: T2, Phosphatidylinositol 3-kinase catalytic subunit type 3 (Homo sapiens, UniProt Q8NEB9); test: Inhibition of PIK3C3 in human HeLa cells lysate at 50 uM pre incubated for 15 mins followed by ATP acyl phosphate probe addition and measured after 10 mins by LC-MS/MS analysis relative to control; assay type: subcellular; conditions: time 25.0 min
[6] = biological target: T3, Phosphorylase b kinase gamma catalytic chain, liver/testis isoform (Homo sapiens, UniProt P15735); test: Inhibition of PHKg2 in human HeLa cells lysate pre incubated for 15 mins followed by ADP acyl phosphate probe addition and measured after 10 mins by LC-MS/MS analysis; assay type: subcellular
[7] = biological target: Serine/threonine-protein kinase MRCK beta (Homo sapiens, UniProt Q9Y5S2); test: Inhibition of MRCKB in human HeLa cells lysate at 50 uM pre incubated for 15 mins followed by ATP acyl phosphate probe addition and measured after 10 mins by LC-MS/MS analysis relative to control; assay type: subcellular; conditions: time 25.0 min
[8] = biological target: Serine/threonine-protein kinase WNK1 (Homo sapiens, UniProt Q9H4A3); test: Inhibition of Wnk1 in human HeLa cells lysate pre incubated for 15 mins followed by ATP acyl phosphate probe addition and measured after 10 mins by LC-MS/MS analysis; assay type: subcellular
[9] = biological target: T4, Serine/threonine-protein kinase B-raf (Homo sapiens, UniProt P15056); test: Inhibition of BRAF in human HeLa cells lysate at 50 uM pre incubated for 15 mins followed by ATP acyl phosphate probe addition and measured after 10 mins by LC-MS/MS analysis relative to control; assay type: subcellular; conditions: time 25.0 min; how it was run: as §1
[10] = biological target: T4, Serine/threonine-protein kinase B-raf; test: Inhibition of BRAF in human HeLa cells lysate at 2 uM pre incubated for 15 mins followed by ADP acyl phosphate probe addition and measured after 10 mins by LC-MS/MS analysis relative to control; assay type: subcellular; conditions: time 25.0 min; how it was run: as §1
[11] = biological target: T1, Calcium/calmodulin-dependent protein kinase type II subunit delta; test: Inhibition of CAMK2d in human HeLa cells lysate at 10 uM pre incubated for 15 mins followed by ATP acyl phosphate probe addition and measured after 10 mins by LC-MS/MS analysis relative to control; assay type: subcellular; conditions: time 25.0 min; how it was run: as §1
[12] = biological target: Serine/threonine-protein kinase 38 (Homo sapiens, UniProt Q15208); test: Inhibition of NDR1 in human HeLa cells lysate at 50 uM pre incubated for 15 mins followed by ATP acyl phosphate probe addition and measured after 10 mins by LC-MS/MS analysis relative to control; assay type: subcellular; conditions: time 25.0 min
[13] = biological target: T5, Serine/threonine-protein kinase Nek9 (Homo sapiens) (UniProt Q8TD19); test: Inhibition of NEK9 in human HeLa cells lysate at 50 uM pre incubated for 15 mins followed by ADP acyl phosphate probe addition and measured after 10 mins by LC-MS/MS analysis relative to control; assay type: subcellular; conditions: time 25.0 min
T5 sequence (whole entry): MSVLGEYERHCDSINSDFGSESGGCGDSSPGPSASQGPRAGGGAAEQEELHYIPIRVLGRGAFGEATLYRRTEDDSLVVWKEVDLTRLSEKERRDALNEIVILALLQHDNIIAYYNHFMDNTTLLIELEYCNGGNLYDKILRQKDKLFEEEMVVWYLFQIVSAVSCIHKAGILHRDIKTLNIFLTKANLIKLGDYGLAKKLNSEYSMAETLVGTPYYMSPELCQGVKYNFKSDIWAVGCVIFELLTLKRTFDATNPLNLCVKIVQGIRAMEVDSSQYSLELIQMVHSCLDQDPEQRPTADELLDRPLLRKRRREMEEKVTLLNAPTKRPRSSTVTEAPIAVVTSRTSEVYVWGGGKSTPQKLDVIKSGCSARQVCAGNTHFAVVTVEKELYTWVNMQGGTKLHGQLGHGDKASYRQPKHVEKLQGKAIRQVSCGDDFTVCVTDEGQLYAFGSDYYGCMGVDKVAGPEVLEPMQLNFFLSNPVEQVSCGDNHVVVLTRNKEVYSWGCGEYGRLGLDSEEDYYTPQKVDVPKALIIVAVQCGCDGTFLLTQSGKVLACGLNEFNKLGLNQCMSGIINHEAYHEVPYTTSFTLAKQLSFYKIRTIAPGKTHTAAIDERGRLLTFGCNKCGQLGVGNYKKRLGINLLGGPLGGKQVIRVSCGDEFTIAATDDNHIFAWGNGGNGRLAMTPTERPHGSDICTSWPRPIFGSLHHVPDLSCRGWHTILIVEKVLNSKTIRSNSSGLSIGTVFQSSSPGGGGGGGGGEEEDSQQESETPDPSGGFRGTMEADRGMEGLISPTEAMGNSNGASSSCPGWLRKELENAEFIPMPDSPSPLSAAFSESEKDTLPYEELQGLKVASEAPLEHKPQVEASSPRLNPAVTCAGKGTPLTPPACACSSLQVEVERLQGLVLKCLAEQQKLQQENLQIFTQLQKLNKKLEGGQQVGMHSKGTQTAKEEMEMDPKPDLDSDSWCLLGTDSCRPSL

[14] = Toxicity in C57Bl/6 mouse assessed as effect on total protein level at 50 mg/kg, ip for 14 days (reference value: 5.8 g/dl); assay type: organism-based; conditions: in vivo, 336 h, time 14 day
[15] = biological target: Ribosomal protein S6 kinase alpha-5 (Homo sapiens, UniProt O75582); test: Inhibition of MSK1 domain 1 K1 site in human HeLa cells lysate at 2 uM pre incubated for 15 mins followed by ADP acyl phosphate probe addition and measured after 10 mins by LC-MS/MS analysis relative to control; assay type: subcellular; conditions: time 25.0 min
[16] = biological target: T3, Phosphorylase b kinase gamma catalytic chain, liver/testis isoform; test: Inhibition of PHKg2 in human HeLa cells lysate pre incubated for 15 mins followed by ATP acyl phosphate probe addition and measured after 10 mins by LC-MS/MS analysis; assay type: subcellular
[17] = biological target: T2, Phosphatidylinositol 3-kinase catalytic subunit type 3; test: Inhibition of PIK3C3 in human HeLa cells lysate at 10 uM pre incubated for 15 mins followed by ATP acyl phosphate probe addition and measured after 10 mins by LC-MS/MS analysis relative to control; assay type: subcellular; conditions: time 25.0 min

T1 sequence (Q13557 whole entry, the tested form may be a part): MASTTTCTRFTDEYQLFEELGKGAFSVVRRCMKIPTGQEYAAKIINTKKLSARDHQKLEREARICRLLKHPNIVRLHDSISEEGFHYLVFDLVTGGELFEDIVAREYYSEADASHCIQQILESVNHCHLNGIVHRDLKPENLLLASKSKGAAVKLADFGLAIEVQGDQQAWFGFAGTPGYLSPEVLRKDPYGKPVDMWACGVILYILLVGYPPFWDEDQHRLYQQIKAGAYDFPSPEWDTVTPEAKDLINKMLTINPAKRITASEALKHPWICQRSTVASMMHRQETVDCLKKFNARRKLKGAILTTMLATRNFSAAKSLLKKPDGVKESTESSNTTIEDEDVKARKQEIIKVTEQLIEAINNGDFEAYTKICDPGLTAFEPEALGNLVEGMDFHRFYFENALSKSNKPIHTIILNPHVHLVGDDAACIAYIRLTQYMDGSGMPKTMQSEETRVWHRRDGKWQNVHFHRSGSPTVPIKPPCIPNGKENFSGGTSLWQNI
T3 sequence (P15735 whole entry, canonical isoform): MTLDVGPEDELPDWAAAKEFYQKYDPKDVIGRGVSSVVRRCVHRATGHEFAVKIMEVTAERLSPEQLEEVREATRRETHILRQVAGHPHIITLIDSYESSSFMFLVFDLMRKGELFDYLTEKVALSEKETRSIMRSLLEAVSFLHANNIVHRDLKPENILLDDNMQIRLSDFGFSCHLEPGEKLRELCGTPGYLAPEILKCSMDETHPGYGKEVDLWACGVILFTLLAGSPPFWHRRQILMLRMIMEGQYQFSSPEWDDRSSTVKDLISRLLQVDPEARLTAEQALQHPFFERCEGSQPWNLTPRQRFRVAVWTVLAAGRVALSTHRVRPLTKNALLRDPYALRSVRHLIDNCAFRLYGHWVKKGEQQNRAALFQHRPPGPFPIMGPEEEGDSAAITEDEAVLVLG
T2 sequence (Q8NEB9 whole entry, canonical isoform): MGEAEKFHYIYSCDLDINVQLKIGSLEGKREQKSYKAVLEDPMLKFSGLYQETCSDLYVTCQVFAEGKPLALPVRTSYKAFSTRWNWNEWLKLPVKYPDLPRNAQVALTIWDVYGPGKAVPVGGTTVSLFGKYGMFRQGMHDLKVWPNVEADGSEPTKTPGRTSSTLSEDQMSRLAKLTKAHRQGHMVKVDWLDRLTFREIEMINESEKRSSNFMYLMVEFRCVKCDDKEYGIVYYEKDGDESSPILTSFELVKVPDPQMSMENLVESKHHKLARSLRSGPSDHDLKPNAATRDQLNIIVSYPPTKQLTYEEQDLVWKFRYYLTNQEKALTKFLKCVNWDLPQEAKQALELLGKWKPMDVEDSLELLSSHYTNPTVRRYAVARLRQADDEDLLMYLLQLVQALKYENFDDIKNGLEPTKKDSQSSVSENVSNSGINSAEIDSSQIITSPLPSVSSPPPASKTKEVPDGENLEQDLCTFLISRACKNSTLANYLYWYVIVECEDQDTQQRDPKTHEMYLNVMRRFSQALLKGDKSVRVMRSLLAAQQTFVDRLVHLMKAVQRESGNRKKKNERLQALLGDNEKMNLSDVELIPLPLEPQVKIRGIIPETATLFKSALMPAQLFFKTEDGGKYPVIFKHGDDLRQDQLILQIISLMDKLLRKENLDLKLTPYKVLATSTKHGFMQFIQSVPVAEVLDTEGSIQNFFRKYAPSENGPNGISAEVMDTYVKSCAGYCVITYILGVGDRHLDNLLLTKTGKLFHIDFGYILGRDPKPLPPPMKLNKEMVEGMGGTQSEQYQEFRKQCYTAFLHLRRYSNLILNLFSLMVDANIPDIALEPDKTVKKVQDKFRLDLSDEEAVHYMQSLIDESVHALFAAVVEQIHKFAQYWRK
T4 sequence (P15056 whole entry): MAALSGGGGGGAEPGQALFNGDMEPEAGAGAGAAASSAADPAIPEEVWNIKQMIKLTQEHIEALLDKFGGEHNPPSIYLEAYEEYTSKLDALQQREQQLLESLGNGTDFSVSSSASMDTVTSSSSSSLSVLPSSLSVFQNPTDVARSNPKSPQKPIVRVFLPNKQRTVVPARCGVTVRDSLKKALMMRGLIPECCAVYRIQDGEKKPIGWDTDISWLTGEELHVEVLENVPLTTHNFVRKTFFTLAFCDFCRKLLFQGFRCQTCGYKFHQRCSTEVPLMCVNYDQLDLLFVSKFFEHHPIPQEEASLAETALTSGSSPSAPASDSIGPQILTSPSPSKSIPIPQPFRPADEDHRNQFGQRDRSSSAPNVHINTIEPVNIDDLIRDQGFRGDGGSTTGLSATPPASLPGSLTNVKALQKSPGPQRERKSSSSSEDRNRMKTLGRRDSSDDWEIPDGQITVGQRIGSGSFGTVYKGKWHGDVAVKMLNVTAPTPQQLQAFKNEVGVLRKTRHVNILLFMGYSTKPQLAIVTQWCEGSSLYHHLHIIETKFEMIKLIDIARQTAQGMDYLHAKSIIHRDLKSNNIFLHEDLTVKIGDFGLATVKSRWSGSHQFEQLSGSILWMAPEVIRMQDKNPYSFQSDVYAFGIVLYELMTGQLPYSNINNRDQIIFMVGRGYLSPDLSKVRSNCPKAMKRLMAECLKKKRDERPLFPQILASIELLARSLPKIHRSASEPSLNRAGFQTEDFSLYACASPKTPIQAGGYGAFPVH
Serine/threonine-protein kinase Nek1 (Homo sapiens), sequence (Q96PY6 whole entry): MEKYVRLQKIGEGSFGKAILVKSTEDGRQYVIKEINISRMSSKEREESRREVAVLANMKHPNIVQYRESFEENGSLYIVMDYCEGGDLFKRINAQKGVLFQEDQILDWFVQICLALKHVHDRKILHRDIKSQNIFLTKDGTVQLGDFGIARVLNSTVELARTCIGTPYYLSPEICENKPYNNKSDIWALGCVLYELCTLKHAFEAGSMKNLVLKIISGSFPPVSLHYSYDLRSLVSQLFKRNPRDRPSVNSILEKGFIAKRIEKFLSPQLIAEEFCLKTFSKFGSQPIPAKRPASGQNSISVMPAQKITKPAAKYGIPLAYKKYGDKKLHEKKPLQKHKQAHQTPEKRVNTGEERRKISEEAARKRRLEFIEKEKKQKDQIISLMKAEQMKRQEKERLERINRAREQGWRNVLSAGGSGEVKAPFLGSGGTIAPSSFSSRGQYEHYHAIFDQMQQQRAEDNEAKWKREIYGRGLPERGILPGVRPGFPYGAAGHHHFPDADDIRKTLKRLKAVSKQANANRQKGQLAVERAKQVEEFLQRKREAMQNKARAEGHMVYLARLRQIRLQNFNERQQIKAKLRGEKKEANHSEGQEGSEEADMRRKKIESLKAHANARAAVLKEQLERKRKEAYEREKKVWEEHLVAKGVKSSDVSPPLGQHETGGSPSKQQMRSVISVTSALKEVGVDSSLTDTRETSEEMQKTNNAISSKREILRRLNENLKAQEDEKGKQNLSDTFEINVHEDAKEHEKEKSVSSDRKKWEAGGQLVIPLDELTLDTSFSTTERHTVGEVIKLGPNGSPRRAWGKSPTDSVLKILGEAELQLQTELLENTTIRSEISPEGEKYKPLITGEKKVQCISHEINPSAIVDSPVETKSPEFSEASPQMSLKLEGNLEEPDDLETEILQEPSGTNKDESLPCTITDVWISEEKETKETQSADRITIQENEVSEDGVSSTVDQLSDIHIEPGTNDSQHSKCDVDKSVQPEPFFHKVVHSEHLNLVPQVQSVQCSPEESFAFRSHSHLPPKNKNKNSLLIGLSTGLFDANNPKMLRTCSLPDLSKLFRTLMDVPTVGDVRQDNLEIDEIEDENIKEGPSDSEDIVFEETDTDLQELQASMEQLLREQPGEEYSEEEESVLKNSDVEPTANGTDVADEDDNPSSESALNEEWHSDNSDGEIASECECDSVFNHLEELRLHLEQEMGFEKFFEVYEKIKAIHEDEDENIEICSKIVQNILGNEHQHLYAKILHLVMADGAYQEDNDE
Serine/threonine-protein kinase 38, sequence (Q15208 2-465 limits assumed): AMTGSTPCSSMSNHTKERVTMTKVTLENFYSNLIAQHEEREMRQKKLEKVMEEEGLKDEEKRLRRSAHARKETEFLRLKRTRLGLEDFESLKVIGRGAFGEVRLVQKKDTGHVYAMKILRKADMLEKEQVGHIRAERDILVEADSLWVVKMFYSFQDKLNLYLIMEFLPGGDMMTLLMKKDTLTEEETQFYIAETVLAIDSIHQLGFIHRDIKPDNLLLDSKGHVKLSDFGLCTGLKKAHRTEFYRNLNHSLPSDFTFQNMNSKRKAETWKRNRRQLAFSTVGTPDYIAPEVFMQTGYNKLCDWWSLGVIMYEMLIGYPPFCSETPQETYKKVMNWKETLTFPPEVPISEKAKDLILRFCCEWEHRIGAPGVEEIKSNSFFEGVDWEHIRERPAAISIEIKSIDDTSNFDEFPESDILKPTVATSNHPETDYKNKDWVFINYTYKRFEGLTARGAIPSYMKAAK
Serine/threonine-protein kinase MARK1, sequence (Q9P0L2 whole entry): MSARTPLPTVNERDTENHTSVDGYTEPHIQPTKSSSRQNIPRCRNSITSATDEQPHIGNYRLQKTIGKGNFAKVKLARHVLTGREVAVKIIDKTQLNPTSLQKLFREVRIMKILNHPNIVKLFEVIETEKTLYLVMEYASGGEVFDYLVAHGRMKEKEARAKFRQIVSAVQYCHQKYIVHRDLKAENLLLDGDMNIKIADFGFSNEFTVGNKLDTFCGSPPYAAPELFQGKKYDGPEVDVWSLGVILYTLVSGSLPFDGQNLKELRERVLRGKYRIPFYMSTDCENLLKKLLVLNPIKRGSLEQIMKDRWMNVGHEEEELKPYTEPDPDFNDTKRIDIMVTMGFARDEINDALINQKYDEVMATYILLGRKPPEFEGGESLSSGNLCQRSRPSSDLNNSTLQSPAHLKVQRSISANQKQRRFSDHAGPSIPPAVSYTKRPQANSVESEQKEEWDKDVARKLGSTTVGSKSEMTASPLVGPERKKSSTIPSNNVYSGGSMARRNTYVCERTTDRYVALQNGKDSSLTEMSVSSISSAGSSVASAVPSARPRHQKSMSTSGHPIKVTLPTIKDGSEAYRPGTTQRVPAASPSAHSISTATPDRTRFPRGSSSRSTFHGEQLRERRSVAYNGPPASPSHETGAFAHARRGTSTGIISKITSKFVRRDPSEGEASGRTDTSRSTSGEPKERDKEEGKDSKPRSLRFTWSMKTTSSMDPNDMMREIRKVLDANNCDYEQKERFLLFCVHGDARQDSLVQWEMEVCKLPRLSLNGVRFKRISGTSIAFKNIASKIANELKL

## CCOc1cc(N2CCC(O)CC2)ccc1Nc1ncc2c(n1)N(C)c1ccccc1C(=O)N2C
[1]
  inhibition at 10 µM: -4.4%
[2]
  IC50: > 50 µM
[3]
  IC50: > 50 µM
[4]
  inhibition: -3.8%
[5]
  inhibition: 19.3%
[6]
  IC50: > 50 µM
[7]
  inhibition: -5%
[8]
  IC50: > 50 µM
[9]
  inhibition: 8%
[10]
  inhibition: 10.5%
[11]
  inhibition: 3.2%
[12]
  inhibition: 5.3%
[13]
  inhibition: 4.5%
[14]
  Activity: 5.8 g/dL
[15]
  inhibition: 28%
[16]
  IC50: > 50 µM
[17]
  inhibition: -4.3%
